≈ marks a conversion by molar mass, not a printed value.
Key:
Assay type in all cases: functional
[1] = tested on: Pseudomonas aeruginosa; experiment: Antibacterial activity against Pseudomonas aeruginosa PA1022 by broth dilution method
[2] = tested on: Pseudomonas aeruginosa; experiment: Antibacterial activity against Pseudomonas aeruginosa PA1036 assessed as time required for reduction of bacterial load to 3 log CFU/ml at 0.2 mg/ml up to 48 hrs by time-kill assay
How it was run: (§1)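 Overnight cultures were diluted and grown at 37°C to OD600 ≈0.3, then set at 5 × 10^5–1 × 10^6 CFU/ml in 10 ml CAMHB. Drug was added at 0.2, 0.6 or 2.0 mg/ml, and cultures were shaken at 37°C. Samples taken at 0, 0.5, 1, 2, 4, 8 and 24 h were washed twice in CAMHB, diluted in saline and plated on Mueller-Hinton agar. Plates were incubated up to 48 h before colony counting.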

[3] = tested on: Pseudomonas aeruginosa; experiment: Antibacterial activity against Pseudomonas aeruginosa PA899 assessed as time required for reduction of bacterial load to 3 log CFU/ml at 0.2 mg/ml up to 48 hrs by time-kill assay; how it was run: as §1
[4] = tested on: Pseudomonas aeruginosa; experiment: Antibacterial activity against Pseudomonas aeruginosa PA5063 by broth dilution method
How it was run: (§2)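 Broth microdilution MIC per CLSI reference method; twofold serial dilutions in cation-adjusted Mueller-Hinton broth. […] Endpoint read by OD600 and confirmed visually.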

[5] = tested on: Pseudomonas aeruginosa; experiment: Antibacterial activity against Pseudomonas aeruginosa PA881 assessed as time required for reduction of bacterial load to 3 log CFU/ml at 0.6 mg/ml up to 48 hrs by time-kill assay; how it was run: as §1
[6] = tested on: Pseudomonas aeruginosa; experiment: Antibacterial activity against Pseudomonas aeruginosa PA881 assessed as time required for reduction of bacterial load to 3 log CFU/ml at 2 mg/ml up to 48 hrs by time-kill assay; how it was run: as §1
[7] = tested on: Staphylococcus aureus; experiment: Antibacterial activity against methicillin-resistant Staphylococcus aureus by broth dilution method; how it was run: as §2
[8] = tested on: Pseudomonas aeruginosa; experiment: Antibacterial activity against Pseudomonas aeruginosa PA1054 assessed as inhibition of biofilm formation by microtiter plate reader assay; settings: for MIC: Pseudomonas aeruginosa, PA1054
How it was run: (§3)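 Biofilms of cystic fibrosis P. aeruginosa isolates were grown and tested by a previously described method. The endpoint was the biofilm inhibitory concentration, the drug level that prevents biofilm cell growth, compared against planktonic broth-microdilution MICs.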

[9] = tested on: Pseudomonas aeruginosa; experiment: Antibacterial activity against Pseudomonas aeruginosa ATCC 27853 assessed as time required for reduction of bacterial load to 3 log CFU/ml at 2 mg/ml up to 48 hrs by time-kill assay
[10] = tested on: Pseudomonas aeruginosa; experiment: Antibacterial activity against Pseudomonas aeruginosa PA5063 assessed as inhibition of biofilm formation by microtiter plate reader assay; how it was run: as §3
[11] = tested on: Pseudomonas aeruginosa; experiment: Antibacterial activity against Pseudomonas aeruginosa PA876 assessed as time required for reduction of bacterial load to 3 log CFU/ml at 0.6 mg/ml up to 48 hrs by time-kill assay; how it was run: as §1
[12] = tested on: Pseudomonas aeruginosa; experiment: Antibacterial activity against Pseudomonas aeruginosa PA1022 assessed as time required for reduction of bacterial load to 3 log CFU/ml at 0.6 mg/ml up to 48 hrs by time-kill assay; how it was run: as §1
[13] = tested on: Pseudomonas aeruginosa; experiment: Antibacterial activity against Pseudomonas aeruginosa ATCC 27853 by broth dilution method; how it was run: as §2
[14] = tested on: Pseudomonas aeruginosa; experiment: Antibacterial activity against Pseudomonas aeruginosa PA1042 assessed as inhibition of biofilm formation by microtiter plate reader assay; how it was run: as §3
[15] = tested on: Pseudomonas aeruginosa; experiment: Antibacterial activity against Pseudomonas aeruginosa PA5043 assessed as time required for reduction of bacterial load to 3 log CFU/ml at 2 mg/ml up to 48 hrs by time-kill assay; how it was run: as §1
[16] = tested on: Pseudomonas aeruginosa; experiment: Antibacterial activity against Pseudomonas aeruginosa PA1036 by broth dilution method; how it was run: as §2
[17] = tested on: Pseudomonas aeruginosa; experiment: Antibacterial activity against Pseudomonas aeruginosa PA5020 assessed as time required for reduction of bacterial load to 3 log CFU/ml at 2 mg/ml up to 48 hrs by time-kill assay; how it was run: as §1
[18] = tested on: Pseudomonas aeruginosa; experiment: Antibacterial activity against Pseudomonas aeruginosa PA1042 by broth dilution method; how it was run: as §2
[19] = tested on: Pseudomonas aeruginosa; experiment: Antibacterial activity against Pseudomonas aeruginosa PA880 by broth dilution method; how it was run: as §2
[20] = tested on: Pseudomonas aeruginosa; experiment: Antibacterial activity against Pseudomonas aeruginosa PA1022 assessed as time required for reduction of bacterial load to 3 log CFU/ml at 0.2 mg/ml up to 48 hrs by time-kill assay; how it was run: as §1
[21] = tested on: Pseudomonas aeruginosa; experiment: Antibacterial activity against Pseudomonas aeruginosa PA5020 assessed as time required for reduction of bacterial load to 3 log CFU/ml at 0.6 mg/ml up to 48 hrs by time-kill assay; how it was run: as §1
[22] = tested on: Pseudomonas aeruginosa; experiment: Antibacterial activity against Pseudomonas aeruginosa PA899 by broth dilution method; how it was run: as §2
[23] = tested on: Pseudomonas aeruginosa; experiment: Antibacterial activity against Pseudomonas aeruginosa PA1054 assessed as time required for reduction of bacterial load to 3 log CFU/ml at 0.2 mg/ml up to 48 hrs by time-kill assay; how it was run: as §1
[24] = tested on: Pseudomonas aeruginosa; experiment: Antibacterial activity against Pseudomonas aeruginosa PA5043 assessed as time required for reduction of bacterial load to 3 log CFU/ml at 0.2 mg/ml up to 48 hrs by time-kill assay; how it was run: as §1
[25] = tested on: Pseudomonas aeruginosa; experiment: Antibacterial activity against Pseudomonas aeruginosa PA899 assessed as time required for reduction of bacterial load to 3 log CFU/ml at 0.6 mg/ml up to 48 hrs by time-kill assay; how it was run: as §1
[26] = tested on: Pseudomonas aeruginosa; experiment: Antibacterial activity against Pseudomonas aeruginosa ATCC 27853 assessed as time required for reduction of bacterial load to 3 log CFU/ml at 0.6 mg/ml up to 48 hrs by time-kill assay
[27] = tested on: Pseudomonas aeruginosa; experiment: Antibacterial activity against Pseudomonas aeruginosa PA5043 by broth dilution method; how it was run: as §2
[28] = tested on: Pseudomonas aeruginosa; experiment: Antibacterial activity against Pseudomonas aeruginosa PA876 by broth dilution method; how it was run: as §2
[29] = tested on: Pseudomonas aeruginosa; experiment: Antibacterial activity against Pseudomonas aeruginosa PA861 by broth dilution method; how it was run: as §2
[30] = tested on: Burkholderia cepacia; experiment: Antibacterial activity against Burkholderia cepacia clinical isolates by broth dilution method
[31] = tested on: Pseudomonas aeruginosa; experiment: Antibacterial activity against Pseudomonas aeruginosa PAM1032 overexpressing multidrug efflux pump MexAB-OprM by broth dilution method

SMILES: C[C@H]1[C@H](NC(=O)/C(=N\OC(C)(C)C(=O)O)c2csc(N)n2)C(=O)N1S(=O)(=O)O [AZTREONAM]
- MIC [1]: 16 µg/mL (≈ 36.7 µM)
- Time [2]: >24 h
- Time [3]: >24 h
- MIC [4]: 8 µg/mL (≈ 18.4 µM)
- Time [5]: 8 h
- Time [6]: 8 h
- MIC50 [7]: > 512 µg/mL
- MIC90 [7]: > 512 µg/mL
- BBC [8]: >64 µg/mL
- MIC [8]: 4 µg/mL (≈ 9.19 µM)
- Time [9]: 24 h
- BBC [10]: >256 µg/mL
- Time [11]: >24 h
- Time [12]: >24 h
- MIC [13]: 4 µg/mL (≈ 9.19 µM)
- BBC [14]: >8 µg/mL
- Time [15]: 2 h
- MIC [16]: 32 µg/mL (≈ 73.5 µM)
- Time [17]: 24 h
- MIC [18]: 0.5 µg/mL (≈ 1.15 µM)
- MIC [19]: 0.5 µg/mL (≈ 1.15 µM)
- Time [20]: >24 h
- Time [21]: >24 h
- MIC [22]: 8 µg/mL (≈ 18.4 µM)
- Time [23]: 24 h
- Time [24]: 8 h
- Time [25]: 24 h
- Time [26]: 24 h
- MIC [27]: 1 µg/mL (≈ 2.3 µM)
- MIC90 [28]: > 128 µg/mL
- MIC [29]: 128 µg/mL (≈ 294 µM)

SMILES: C[C@H]1COc2c(N3CCN(C)CC3)c(F)cc3c(=O)c(C(=O)O)cn1c23.C[C@H]1COc2c(N3CCN(C)CC3)c(F)cc3c(=O)c(C(=O)O)cn1c23.O [LEVOFLOXACIN]
- Time [2]: <=0.5 hr
- Time [3]: <=0.5 hr
- MIC [4]: 0.5 µg/mL
- Time [5]: <=0.5 hr
- Time [6]: <=0.5 hr
- MIC50 [7]: 4 µg/mL
- MIC90 [7]: 32 µg/mL
- BBC [8]: 1 µg/mL
- Time [9]: <=0.5 hr
- BBC [10]: 1 µg/mL
- Time [11]: <=0.5 hr
- Time [12]: <=0.5 hr
- BBC [14]: 1 µg/mL
- Time [15]: <=0.5 hr
- MIC [16]: 8 µg/mL
- Time [17]: 2 h
- Time [20]: <=0.5 hr
- Time [21]: 4 h
- MIC [22]: 0.5 µg/mL
- Time [23]: <=0.5 hr
- MIC50 [30]: 4 µg/mL
- MIC90 [30]: 32 µg/mL
- Time [24]: <=0.5 hr
- Time [25]: <=0.5 hr
- Time [26]: <=0.5 hr
- MIC90 [28]: 8 µg/mL
- MIC [29]: 32 µg/mL

SMILES: NC[C@H]1O[C@H](O[C@H]2[C@H](O)[C@@H](O[C@H]3O[C@H](CO)[C@@H](O)[C@H](N)[C@H]3O)[C@H](N)C[C@@H]2N)[C@H](N)C[C@@H]1O [TOBRAMYCIN]
- MIC [1]: > 32 µg/mL
- Time [2]: <=0.5 hr
- Time [3]: <=0.5 hr
- MIC [4]: 0.25 µg/mL (≈ 0.535 µM)
- Time [5]: <=0.5 hr
- Time [6]: <=0.5 hr
- MIC50 [7]: 128 µg/mL (≈ 274 µM)
- MIC90 [7]: > 128 µg/mL
- BBC [8]: 1 µg/mL
- MIC [8]: 1 µg/mL (≈ 2.14 µM)
- Time [9]: <=0.5 hr
- BBC [10]: 2 µg/mL
- Time [11]: 4 h
- Time [12]: 4 h
- MIC [13]: 0.25 µg/mL (≈ 0.535 µM)
- BBC [14]: 1 µg/mL
- Time [15]: 1 h
- MIC [16]: 1 µg/mL (≈ 2.14 µM)
- Time [17]: 2 h
- MIC [31]: 0.25 µg/mL (≈ 0.535 µM)
- MIC [18]: 0.5 µg/mL (≈ 1.07 µM)
- MIC [19]: 1 µg/mL (≈ 2.14 µM)
- Time [20]: 4 h
- Time [21]: 2 h
- MIC [22]: 0.25 µg/mL (≈ 0.535 µM)
- Time [23]: <=0.5 hr
- MIC50 [30]: > 32 µg/mL
- MIC90 [30]: > 32 µg/mL
- Time [24]: 2 h
- Time [25]: <=0.5 hr
- Time [26]: <=0.5 hr
- MIC [27]: 8 µg/mL (≈ 17.1 µM)
- MIC90 [28]: 32 µg/mL (≈ 68.4 µM)
- MIC [29]: 16 µg/mL (≈ 34.2 µM)

From ChEMBL document CHEMBL1212734, “In vitro pharmacodynamics of levofloxacin and other aerosolized antibiotics under multiple conditions relevant to chronic pulmonary infection in cystic fibrosis” (2010)
